Screens from PubChem.
Most compounds without a hit are left out; they make up all but 1.7% or so of the library.
LMPTP block = LMPTP phosphatase inhibitors, primary screen, biochemical, fluorescence intensity, uHTS; recombinant LMPTP-A, OMFP fluorogenic substrate; AID 651560, 2012; 0.22% of 360,000 active; inhibition, % at 20 µM;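 active = compounds that cut the enzyme signal by at least half of the control window in the single-dose screen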;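 also: plate controls were DMSO wells with enzyme plus substrate for no effect and substrate without enzyme for full effect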
Target sequence (P24666 whole entry, looked up): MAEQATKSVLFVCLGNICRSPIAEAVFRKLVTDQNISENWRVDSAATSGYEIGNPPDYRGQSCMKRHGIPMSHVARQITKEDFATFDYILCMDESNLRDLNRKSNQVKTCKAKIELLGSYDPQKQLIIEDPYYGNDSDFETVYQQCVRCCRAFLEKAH
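Test system – LMPTP-A phosphatase enzyme · Quantity – 0.625 nM LMPTP-A final · Reagent – OMFP substrate, 400 µM final · Dosing – one test concentration per compound, 20 µM, with 3% DMSO overall · Timing – 50 min enzyme reaction at room temperature, protected from light · Detection – fluorescence intensity · Controls – substrate-only low control, DMSO enzyme-plus-substrate high control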
DNMT1 inh = human DNMT1 methyltransferase inhibitors, primary screen, biochemical, molecular beacon, fluorescence, HinP1I cleavage, uHTS | DNA (cytosine-5)-methyltransferase 1 (Homo sapiens), P26358 | inhibition (reported as % activation of signal), % at 10 µM | 0.83% of 360,000 active | AID 588458, 2011; in the data active = inhibition above about 50%
STEP block = STEP phosphatase inhibitors, primary screen, biochemical, fluorescence intensity, uHTS; Tyrosine-protein phosphatase non-receptor type 5 (Homo sapiens), P54829; recombinant STEP, OMFP fluorogenic substrate; inhibition, % at 20 µM; 0.25% of 360,000 active;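 active = inhibition at 20 µM, scaled per plate between control wells, above about 37%, limit read from the data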;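 also: 0% = DMSO with enzyme and substrate and 100% = substrate only without enzyme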
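System: isolated STEP enzyme; schedule: 20 min enzyme reaction at room temperature, protected from light; medium: Bis-Tris buffer pH 6.0, 2.5 mM DTT, 0.005% Tween 20; signal: fluorescence, 480/540 nm; dosing: single compound dose of 20 µM, 1% DMSO final; also added: OMFP substrate, 25 µM final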
Casp6 inh = human caspase-6 inhibitors, primary screen, biochemical, VEID-R110 fluorescence, single point, set 2. P55212. purified caspase-6, Z-VEID-R110 cleavage fluorescence. inhibition, % at 12.5 µM. 0.53% of 350,000 active;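 active = mean inhibition across replicates at least about 35%, with every replicate also reaching that limit, limit read from the data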;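 also: 0% = median of neutral control wells and 100% = no fluorescence left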
Target sequence (P55212 24-179 limits assumed): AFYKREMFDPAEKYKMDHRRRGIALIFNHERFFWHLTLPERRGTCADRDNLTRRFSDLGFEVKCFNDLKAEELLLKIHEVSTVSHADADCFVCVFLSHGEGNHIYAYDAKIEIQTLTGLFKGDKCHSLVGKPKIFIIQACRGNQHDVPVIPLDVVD
Target sequence (P55212 194-293 limits assumed): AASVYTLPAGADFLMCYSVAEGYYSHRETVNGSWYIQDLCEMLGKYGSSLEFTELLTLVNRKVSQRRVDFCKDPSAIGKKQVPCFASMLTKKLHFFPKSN
Scp-1 inhibitor = Scp-1 phosphatase inhibitors, primary screen, biochemical, colorimetric, uHTS | 0.88% of 340,000 active | Recombinant Scp1, phosphopeptide, malachite green phosphate absorbance | inhibition, % at 20 µM;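 active = inhibition above about 50% at 20 µM, limit read from the data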;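 also: plate controls were DMSO wells with enzyme for no effect and wells lacking enzyme for full effect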
Target sequence (Q9GZU7 76-261 limits assumed): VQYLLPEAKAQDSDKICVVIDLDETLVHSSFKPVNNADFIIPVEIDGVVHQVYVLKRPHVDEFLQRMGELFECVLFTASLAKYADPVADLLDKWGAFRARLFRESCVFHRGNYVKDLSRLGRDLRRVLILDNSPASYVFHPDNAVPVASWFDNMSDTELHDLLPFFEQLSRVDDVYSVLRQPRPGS
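Material – SCP-1 phosphatase catalytic domain, residues 76-261 · Buffer or medium – Acidic Tris acetate buffer with magnesium and detergent · Also added – Phospho 17-mer peptide substrate · Compound – single 20 µM dose, 1% DMSO · Times – 45 min room-temperature reaction, 5 min colour, 30 min stabiliser · Technique – Phosphate-binding colour reagent, absorbance read at 630 nm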
SUMO1-SIM PPI = modulators of SUMO1 protein-protein interactions, primary screen, biochemical, uHTS; 0.33% of 360,000 active; SUMO1 binding to a labelled peptide, TR-FRET, 1 h; inhibition, % at 20 µM; Small ubiquitin-related modifier 1 (Homo sapiens), P63165; in the data active = inhibition above about 37%
Scp-1 conf = Scp-1 phosphatase inhibitors, retest, confirmation, biochemical, colorimetric, single concentration | shares compounds with Scp-1 inhibitor | recombinant SCP-1 catalytic domain, phosphate release, malachite green absorbance | inhibition, % at 20 µM | 61% of 2,500 active;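 also: plate controls were DMSO with enzyme for no effect and buffer wells lacking enzyme for full effect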
MG interference = colorimetric readout interference by compounds, confirmation, artefact control for Scp-1 inhibitor project, biochemical, single concentration | shares compounds with Scp-1 inhibitor | Colorimetric interference counterscreen, malachite green absorbance 630 nm | apparent inhibition (interference), % at 20 µM | 2,500 tested, under 10 active | AID 540313, 2011;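 also: compounds added after enzyme reaction finished so only phosphate colour detection is probed; plate controls were DMSO wells with completed Scp-1 reaction for no effect and substrate wells lacking enzyme for full effect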
Scp-1 Tm shift = Scp-1 binding by thermal shift, confirmation, orthogonal assay for Scp-1 inhibitor project, biophysical, differential scanning fluorimetry; shares compounds with Scp-1 inhibitor; Recombinant SCP1, Sypro Orange thermal shift Tm; thermal shift relative to vanadate control, % at 40 µM; 25% of 1,500 active; AID 540329, 2011;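 active = substances whose mean melting-temperature shift, as a percentage of the reference inhibitor's shift, reaches about 5.3%, limit read from the data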;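 also: 0% = Tm of DMSO wells and 100% = Tm with sodium orthovanadate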
* = called active by the depositor; nt = not tested or not shown.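 The calls were made as follows, unless noted: active = inhibition of at least 30% at 20 µM; inactive = the rest.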

SMILES	LMPTP block	DNMT1 inh	STEP block	Casp6 inh	Scp-1 inhibitor	SUMO1-SIM PPI	Scp-1 conf	MG interference	others
CCOc1ccc(/C=C2\SC(=S)N(CCC(=O)Nc3cccc(C(=O)O)c3)C2=O)cc1	74*	0	54*	1	85*	-16	61*	-20	Scp-1 Tm shift=37*
COc1ccc(/C=N/N=C2/NC(=O)C(CC(=O)O)S2)cc1OCc1ccccc1Cl (stereo not given)	-1	3	1	nt	81*	7	72*	-4	Scp-1 Tm shift=-5
COc1cccc(/C=C2\SC(=O)N(CC(=O)NCCCn3ccnc3)C2=O)c1	-1	0	0	-2	9	-31	nt	nt
CCN(CC)S(=O)(=O)c1ccc(N2CCOCC2)c(NC(=O)c2c3c(nc4ccccc24)CCC3)c1	10	65*	0	nt	68*	-2	48*	-13	Scp-1 Tm shift=5
COc1ccc(NC(=O)Nc2ccc(N(C)C)cc2)cc1	0	-8	-4	nt	57*	1	-3	-14
CC(C)N1CCC1(C)C(=O)Nc1ccccc1OC(F)F (stereo not given)	-2	1	-3	-3	nt	0	nt	nt
CCn1c(SCC(=O)Nc2cc(C)on2)nc2sc3c(c2c1=O)CCCC3	1	48	2	1	-4	0	nt	nt
Cc1cccc(C(=O)Oc2ccc(/C=N/NC(=O)Cc3ccc([N+](=O)[O-])cc3)cc2)c1	0	14	-1	nt	52*	0	36*	-17	Scp-1 Tm shift=4
Cc1cc(Cl)ccc1OCC(=O)OC(C)C(=O)N(C)C (stereo not given)	2	24	5	nt	55*	0	46*	-12	Scp-1 Tm shift=-18
CCOc1cc(/C=N/NC(=O)CSc2nnc(C)s2)ccc1OCc1ccccc1Cl	1	-6	0	-1	78*	-4	37*	-20	Scp-1 Tm shift=-7
Cc1cc(C)n2cc(CSc3nnc(-c4ccccc4)o3)nc2n1	-1	3	0	nt	80*	-2	-6	-13
CC1=C(C(=O)OCc2ccccc2)C(/C=C/c2ccccc2)N2C(=O)CCSC2=N1 (stereo not given)	2	-6	-1	-3	5	2	nt	nt
COc1ccc2[nH]c3c(c2c1)CCN1C(=O)N([C@@H](C)C(=O)NCc2ccccc2)C(=O)[C@]31C	1	-12	3	1	10	2	nt	nt
CC(C)(C)c1ccc(C(=S)N2CCN(c3ccccc3)CC2)cc1	2	1	12	2	8	8	nt	nt
Cc1noc(C)c1S(=O)(=O)Nc1ccc2c(c1)C(=O)N([C@@H](C)CO)C[C@H](C)[C@H](CN(C)C(=O)NC1CCCCC1)O2	nt	nt	nt	1	nt	nt	nt	nt
COc1cccc2cc(C(=O)NCc3ccco3)c(=Nc3ccc(C(=O)O)cc3)oc12	0	-4	0	-1	56*	-17	32*	-19	Scp-1 Tm shift=0
O=C(CCN1C(=O)/C(=C/c2ccc3c(c2)OCO3)SC1=S)Nc1ccc(C(=O)O)cc1	92*	5	18	5	84*	4	71*	-11	Scp-1 Tm shift=8.7*
Cc1cc(C)c(C(=O)N2CCCC(Nc3ccc(F)cc3)C2)o1 (stereo not given)	0	4	0	2	-1	-1	nt	nt
CCOc1ccc(C(=O)CCCC(=O)c2ccc(OCC)cc2)cc1	26	6	8	-2	77*	9	4	0
CCOC(=O)c1cccc(NC(=O)CN(c2ccc(OC)cc2)S(=O)(=O)c2c(C)noc2C)c1	1	-14	-1	nt	-11	4	nt	nt
CSCCC(NS(=O)(=O)c1ccc2c(c1)oc(=O)n2C)C(=O)NC1CCC(C)CC1 (stereo not given)	-1	-2	0	0	-22	8	4	-6
CC(=O)Nc1cccc(/C(C)=N/NC(=O)c2ccc(NS(=O)(=O)c3cccs3)cc2)c1	-2	3	-1	-2	64*	1	-18	-12
CCCCNC(=O)C1(C)CCCCN1C(=O)c1cccc(OC(F)(F)F)c1 (stereo not given)	-1	4	-2	0	nt	0	nt	nt
N#C/C(=C/c1ccc(OCc2ccc(C(=O)O)cc2)cc1)C(=O)Nc1ccccc1	2	1	3	-3	71*	-15	82*	-7	Scp-1 Tm shift=-9
Cn1nc2c(c1C(=O)O)CCCC2	0	41	-6	nt	60*	1	67*	1	Scp-1 Tm shift=-5
SMILES	LMPTP block	DNMT1 inh	STEP block	Casp6 inh	Scp-1 inhibitor	SUMO1-SIM PPI	Scp-1 conf	MG interference	others
CN(C)S(=O)(=O)c1cccc(NC(=O)COC(=O)/C=C/c2ccco2)c1	2	32	7	nt	68*	0	41*	-13	Scp-1 Tm shift=-19
COc1ccccc1CNC(=O)C[C@@H]1C=C[C@H](NC(C)=O)[C@H](CO)O1	nt	nt	nt	-3	nt	nt	nt	nt
O=C(N/N=C\c1c(O)ccc2ccccc12)c1ccc(O)cc1	4	-4	-1	-1	0	0	nt	nt
CCN(CC)c1ccc(C(=O)N2CCN(Cc3ccccc3)CC2)cc1	-2	-3	0	nt	-1	-2	nt	nt
CSCCC(N=CC1=C(O)CC(C)(C)CC1=O)C(=O)O (stereo not given)	1	-6	-4	nt	73*	-3	6	7
Cc1ccc(S(=O)(=O)N[C@@H]2CC[C@H](CCn3cc(C4CCCCC4)nn3)O[C@@H]2CO)cc1	nt	nt	nt	4	nt	nt	nt	nt
c1ccc2c(N3CCCCC3)nc(N3CCCCC3)nc2c1	1	3	2	nt	0	-4	nt	nt
O=C(CN1C(=O)NC2(CCCCC2)C1=O)Nc1cccc(S(=O)(=O)N2CCCC2)c1	-1	-6	-3	5	-3	4	nt	nt
CC(=O)c1ccc(N2CCN(S(=O)(=O)c3ccc4c(c3)NC(=O)CC(=O)N4)CC2)cc1	3	10	3	8	11	3	nt	nt
